HTR5A inv ctr – counter-screen for OPRM1-OPRD1 inverse agonists: human HTR5A inverse agonism; P47898; HTR5A cell line, luminescence; inhibition, % at 9.3 µM; 0.083% of 340,000 active; in the data active = inhibition mostly above about 23%, no sharp cut-off; inactive = mostly below about 18%;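 note: 0% = cells with DMSO and 100% = no-cell wells with DMSO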
Target sequence (P47898 whole entry, looked up): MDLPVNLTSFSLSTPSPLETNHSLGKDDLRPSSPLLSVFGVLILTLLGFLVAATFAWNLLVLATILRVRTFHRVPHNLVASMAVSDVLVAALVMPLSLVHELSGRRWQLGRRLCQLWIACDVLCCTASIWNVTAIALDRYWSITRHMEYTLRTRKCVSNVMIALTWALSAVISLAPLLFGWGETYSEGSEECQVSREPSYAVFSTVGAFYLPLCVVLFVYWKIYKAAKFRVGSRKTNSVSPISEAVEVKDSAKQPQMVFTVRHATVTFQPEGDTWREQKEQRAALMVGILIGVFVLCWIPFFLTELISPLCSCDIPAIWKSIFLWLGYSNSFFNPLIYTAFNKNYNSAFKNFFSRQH
MOR-DOR ag-1 – agonists of human mu-delta opioid receptor heterodimerization | 0.3% of 340,000 active | cells, OPRM1-OPRD1 heterodimerization, luminescence | P35372+P41143 | activation, % at 9.3 µM;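 note: 0% = vehicle-treated cells and 100% = reference agonist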
MC4R barr agon – agonists of human melanocortin 4 receptor (MC4R) beta-arrestin. activation, % at 8.9 µM. U2OS MC4R beta-arrestin complementation, luminescence; percent of melanotan II response, DMSO zero. 0.98% of 360,000 active. P32245;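 active = activation above a per-plate cutoff, the mean activation of sample wells on that plate plus 3 SD, cut at about 8% in these data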
OPRM1-OPRD1 inv – inverse agonist of human OPRM1-OPRD1 heterodimerization; inhibition, % at 9.3 µM; 0.21% of 340,000 active; P35372+P41143; cell-based MOR-DOR heterodimer luminescence, inverse agonism; in the data active = inhibition above about 22%, passing the limit was not always enough;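 note: 0% = cells with DMSO and 100% = wells without cells with DMSO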
MC4R antag cAMP – human MC4R antagonism in cAMP assay; P32245; AID 540295; MC4R-expressing cells, MTII-stimulated cAMP, LANCE TR-FRET; 0.48% of 360,000 active; inhibition, % at 6.5 µM;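 active = inhibition above its plate's cutoff, the mean of tested wells on that plate plus 3 SD, cut at about 29% in these data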;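 note: 0% = Melanotan II alone and 100% = Melanotan II plus saturating MCL0020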
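Test system: U2OS cells stably expressing human melanocortin 4 receptor (MC4R); also added: Melanotan II challenge; compound: 6.5 µM single dose; timing: 30-min compound preincubation, 1-h Melanotan II challenge, 1-h detection, room temperature; signal: Eu-cAMP/anti-cAMP TR-FRET, emission 671 nm; repeats: one well per compound, no replicates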
HTR5A ag – activates human HTR5A in OPRM1-OPRD1 agonist counter-screen. 0.61% of 340,000 active. HTR5A agonist assay, luminescence, cell-based. P47898. activation, % at 9.3 µM; in the data active = activation mostly above about 9.5%, no sharp cut-off; inactive = mostly below about 7.6%;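 note: 0% = cells with vehicle only and 100% = reference agonist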
MOR-DOR ag-2 – opioid heterodimer agonism, HTR5A counter-screen. activation, % at 9.3 µM. 13% of 800 active. U2OS counter-screen cells, complementation luminescence, 3 h. shares compounds with HTR5A ag. AID 504913
HTR5A ag conf – HTR5A (human) agonism, confirmation. HTR5A agonist cell assay, luminescence. shares compounds with HTR5A ag. 17% of 800 active. activation, % at 9.3 µM; in the data active = activation above about 17%;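 note: 0% = cells with vehicle only and 100% = full reference agonist response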
Numbers without * were called inactive; . = no result shown. An excerpt weighted towards active compounds, which were near 2.4% of everything screened. Cut-off read from the data, not from the text of the source, unless noted: active = activation above about 18%; inactive = the rest.

SMILES	HTR5A inv ctr	MOR-DOR ag-1	MC4R barr agon	OPRM1-OPRD1 inv	MC4R antag cAMP	HTR5A ag	MOR-DOR ag-2	HTR5A ag conf
O=C(Nc1ccccc1F)c1ccc2ncsc2c1	-3	-2	1	11	0	1	.	.
Cc1cc(C(C)(C)C)cc(C)c1CC1=NCCN1	-236	-1	1	4	0	90*	0	90*
CCCNC(=O)c1onc(CSc2ccc(Cl)cc2)c1C(=O)NC(C)C	-17	0	2	-1	5	6	.	.
COC(=O)c1nc(-c2ccccc2)oc1N1CCOCC1	-14	-3	-4	17	6	-1	.	.
Nc1n[nH]c(-c2ccc([N+](=O)[O-])cc2[N+](=O)[O-])n1	-9	4	-3	-23	5	-6	.	.
CCOC(=O)C1CCCN(c2cc(=O)n(C3CCCCC3)c(=O)[nH]2)C1 (stereo not drawn)	28	5	1	-32	3	-2	.	.
CC(=O)Nc1ccc(S(=O)(=O)N[C@@H](C)C(=O)OCc2cc([N+](=O)[O-])cc3c2OCOC3)cc1	6	-1	-1	3	2	0	.	.
Cc1ccc(Nc2nc(N)nc(CN3CCN(Cc4ccc5c(c4)OCO5)CC3)n2)cc1Cl	-18	1	5	-6	10	18*	0	5
O=C(NC1CCN(Cc2ccccc2)CC1)c1cccc(S(=O)(=O)Nc2ccc(SC(F)F)cc2)c1	9	4	1	-18	5	19*	3	2
CC12CC3CC(C1)CC(C(=O)NNC(=O)c1ccncc1)(C3)C2	12	-2	-1	11	-1	-3	.	.
Nc1c(Cl)c(Cl)nc(C(=O)OCC(=O)N2CCCC2=O)c1Cl	0	-3	-4	16	7	0	.	.
N/C(Cc1ccc(Cl)c(Cl)c1)=N\OC(=O)c1cccs1	-104	1	8.6*	-4	-7	44*	2	1
CC1CCCC(NC(=O)COC(=O)c2cc(S(=O)(=O)N3CCOCC3)ccc2F)C1C (stereo not drawn)	-47	0	3	0	20	18*	4	6
NC(=O)C1CCN(C(=O)c2ccc3c(=O)n(Cc4ccco4)c(SCc4ccc([N+](=O)[O-])cc4)nc3c2)CC1	1	0	-1	1	4	-2	.	.
CC1N(O)C(c2ccc(Cl)cc2Cl)N(O)C1(C)C (stereo not drawn)	-22	-1	-2	5	18	-1	.	.
CCCCN(C(=O)c1cc(OC)c(OC)c(OC)c1)C1=CC2CCC(C1)N2C (stereo not drawn)	5	0	-2	0	0	-2	.	.
C[C@@H]1CCCCO[C@H](CN(C)S(=O)(=O)c2ccc(F)cc2)[C@@H](C)CN([C@H](C)CO)C(=O)c2cc(NC(=O)Nc3ccc(C(F)(F)F)cc3)ccc2O1	.	.	0	.	7	.	.	.
CN(c1ccccc1)S(=O)(=O)c1cccc(C(=O)NCCc2c[nH]c3ccccc23)c1	-73	-2	-2	8	9	27*	57*	1
CNc1ccccc(-c2ccc3ccccc3n2)c1=O	-111	3	-3	-14	4	15*	0	39*
CSc1cccc(NC(=O)N2CCc3ccc(NC(=O)c4ccccn4)cc3C2)c1	-10	1	0	-7	1	16*	18	16
Cc1ccc(S(=O)(=O)NNC(=O)c2ccc3ccccc3n2)cc1	-7	-3	-2	14	1	4	.	.
CCOC(=O)C(Cc1c[nH]c2ccc([N+](=O)[O-])cc12)(NC(C)=O)C(=O)OCC	19	-2	-2	7	16	-5	.	.
Cc1ccc(S(=O)(=O)N2CCN(C(=O)Cn3nc(C)c([N+](=O)[O-])c3C)CC2)cc1	-11	-6	-3	23	-2	4	.	.
Cc1nc2ccccc2c(=O)n1/N=C/c1ccc(C(C)C)cc1	-3	3	3	-14	11	1	.	.
Cc1ccc(C2(C)NC(=O)N(CC(=O)NCCN3C(=O)S/C(=C\c4cccnc4)C3=O)C2=O)cc1 (stereo not drawn)	10	-4	1	15	16	5	.	.
SMILES	HTR5A inv ctr	MOR-DOR ag-1	MC4R barr agon	OPRM1-OPRD1 inv	MC4R antag cAMP	HTR5A ag	MOR-DOR ag-2	HTR5A ag conf
O=C(Nc1nc(-c2cccs2)cs1)c1ccc(S(=O)(=O)N2CCCCC2)cc1	-54	0	-2	-1	0	19*	-1	-7
CC(=O)Nc1ccc2nc(NC(=O)c3cccnc3)sc2c1	-34	0	-1	-1	4	15*	2	51*
Cc1cccc(OCc2n(CC(=O)OC3CC(C)CCC3C(C)C)c3ccccc3[n+]2C)c1 (stereo not drawn)	-49	9	23*	-48	-3	17*	2	6
CCCCCCOc1ccc(NC(=O)CC2C(=O)N(CC)C(=S)N2Cc2ccco2)cc1 (stereo not drawn)	-34	3	4	-16	13	15*	-1	-9
NNS(=O)(=O)c1ccc(Sc2ccccn2)c([N+](=O)[O-])c1	15	-3	-3	15	0	15*	0	13
C[C@@H](NC(=O)c1nc[nH]c1C(=O)NCC(=O)OCc1ccccc1)c1ccccc1	-64	1	1	-4	14	24*	3	2
NC(=O)c1ccc(NC(=O)COC(=O)c2c[nH]c3ccccc23)cc1	-54	0	-2	-2	9	18*	17	-3
Cc1c(C(=O)Nc2ccncc2)sc2nc(-c3ccc(F)cc3)cn12	-47	5	3	-27	-2	19*	7	2
Cc1ccsc1CNC(=O)C1(C)CCN1C(=O)C(C)C (stereo not drawn)	.	.	4	.	13	.	.	.
COc1cc(-c2nc3ccc(C)cn3c2Nc2ccc3c(c2)OCCO3)ccc1O	-108	2	-1	-13	6	43*	3	39*
CC(C)CNC(=O)c1ccccc1NC(=O)CCSc1ccccc1	-14	1	-3	-8	0	6	.	.
Cn1c(N/N=C2\CCCc3ccccc32)nc2c1c(=O)n(Cc1ccc(F)cc1)c(=O)n2C	-17	1	3	-6	0	15*	0	12
O=C(COC(=O)CCC(=O)c1cccs1)Nc1cccc(F)c1	-43	0	-2	1	4	18*	1	6
COc1ccc(/C=N/NC(=O)CSc2nnc(CCCc3ccc(OC)c(C)c3)o2)cc1	-1	-2	4	12	-1	2	.	.
CC(=NNC(=O)c1ccc(NS(=O)(=O)c2ccc(Br)cc2)cc1)c1cccnc1	-8	-1	-1	7	3	2	.	.
COc1cc2c(c(Br)c1N)-c1cc(Br)c(N)cc1C2=O	.	.	6	.	-7	.	.	.
